{
  "source": "ChEMBL document CHEMBL5331127",
  "about": "“Discovery of ARD-2051 as a Potent and Orally Efficacious Proteolysis Targeting Chimera (PROTAC) Degrader of Androgen Receptor for the Treatment of Advanced Prostate Cancer” (J Med Chem, 2023)",
  "key": {"[1]": {"tested_on": "LNCaP", "assay": "Induction of androgen receptor degradation in human LNCaP cells at 100 nM pretreated with thalidomide for 2 hrs followed by compound addition and 3 hrs by Western blot analysis", "format": "functional, cell-based", "details": "time 5.0 hrs", "procedure,_shortened": "(§1)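 LNCaP or VCaP cells pretreated 2 h with DMSO, ARi-12 (10 μM), thalidomide (10 μM), MG-132 (3 μM) or MLN4924 (0.5 μM), then given degrader at 100 nM for 3 h. AR measured by Western blot with GAPDH as loading control.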"}, "[2]": {"tested_on": "LNCaP", "assay": "Induction of androgen receptor degradation in human LNCaP cells at 100 nM pretreated with ARi-12 for 2 hrs followed by compound addition and 3 hrs by Western blot analysis", "format": "functional, cell-based", "details": "time 5.0 hrs", "procedure,_shortened": "as §1"}, "[3]": {"assay": "Plasma protein binding in monkey at 1 uM after 5 hrs by equilibrium dialysis based LC-MS/MS analysis", "format": "ADME, cell-free, Macaca mulatta", "details": "rhesus monkey", "procedure,_shortened": "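Equilibrium dialysis of pooled plasma of each species spiked at 1 μM against 0.1 M sodium phosphate, pH 7.4. 5 h at 37 °C with shaking at 60 rpm. Both sides matrix-matched, ACN/IS quench, LC/MS. % bound = 100 − (buffer/plasma peak-area ratio × 100); recovery also calculated. Warfarin as reference.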"}, "[4]": {"target": "T1, Androgen receptor (Homo sapiens) (UniProt P10275)", "T1 sequence (whole entry)": "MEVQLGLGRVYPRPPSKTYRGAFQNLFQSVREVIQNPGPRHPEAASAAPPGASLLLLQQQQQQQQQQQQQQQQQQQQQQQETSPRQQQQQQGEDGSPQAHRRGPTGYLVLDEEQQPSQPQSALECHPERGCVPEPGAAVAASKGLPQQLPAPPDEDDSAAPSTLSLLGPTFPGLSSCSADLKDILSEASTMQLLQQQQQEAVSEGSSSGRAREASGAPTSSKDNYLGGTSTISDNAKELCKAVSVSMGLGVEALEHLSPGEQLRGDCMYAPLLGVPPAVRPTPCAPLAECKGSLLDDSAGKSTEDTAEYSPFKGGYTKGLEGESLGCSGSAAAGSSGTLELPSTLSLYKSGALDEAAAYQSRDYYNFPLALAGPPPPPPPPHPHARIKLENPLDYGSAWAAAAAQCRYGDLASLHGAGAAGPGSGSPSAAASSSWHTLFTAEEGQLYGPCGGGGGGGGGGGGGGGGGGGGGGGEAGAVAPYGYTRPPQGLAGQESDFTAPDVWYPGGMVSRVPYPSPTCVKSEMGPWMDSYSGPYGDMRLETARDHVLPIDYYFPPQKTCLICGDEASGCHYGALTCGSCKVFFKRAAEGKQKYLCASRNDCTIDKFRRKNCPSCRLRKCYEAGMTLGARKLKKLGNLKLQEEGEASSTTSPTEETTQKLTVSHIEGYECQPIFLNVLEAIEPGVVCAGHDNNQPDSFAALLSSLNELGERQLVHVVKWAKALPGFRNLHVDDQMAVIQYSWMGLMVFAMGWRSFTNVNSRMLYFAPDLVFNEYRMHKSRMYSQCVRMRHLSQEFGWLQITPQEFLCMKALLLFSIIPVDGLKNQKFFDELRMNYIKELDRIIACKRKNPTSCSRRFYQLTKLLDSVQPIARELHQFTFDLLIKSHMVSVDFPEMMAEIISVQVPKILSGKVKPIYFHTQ", "assay": "Induction of androgen receptor degradation in human VCaP cells at 0.1 uM after 24 hrs by Western blotting analysis relative to control", "format": "cell-based", "procedure,_shortened": "(§2)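 VCaP cells treated for 24 h at 10, 100 or 1000 nM. AR protein measured by Western blotting.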"}, "[5]": {"assay": "AUC(0 to t) in ICR mouse at 2 mg/kg, iv measured upto 24 hrs by LC-MS/MS analysis", "format": "ADME, organism-based", "set-up": "time < 24 hrs, dose 2 mg/kg, route iv", "details": "in vivo", "procedure,_shortened": "(§3)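 Male ICR mice (2 mg/kg), male SD rats (1 mg/kg) or male Beagle dogs (1 mg/kg) given a single intravenous dose in 10% PEG400 + 90% PBS adjusted to pH 8.0 with NaOH.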"}, "[6]": {"assay": "Metabolic stability in dog plasma assessed as half life at 1 uM measured upto 120 mins by LC-MS/MS analysis", "format": "ADME, cell-free, Canis lupus familiaris", "details": "2 h", "procedure,_shortened": "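Compound at 1 μM final in pre-warmed plasma of each species, 37 °C for up to 2 h. ACN/IS quench at 0, 5, 15, 30, 60 and 120 min; LC/MS. Procaine as reference (benfluorex for rat). t1/2 = 0.693/slope of ln(fraction remaining) versus time.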"}, "[7]": {"tested_on": "LNCaP", "assay": "Induction of androgen receptor degradation in human LNCaP cells at 100 nM pretreated with MLN4924 for 2 hrs followed by compound addition and 3 hrs by Western blot analysis", "format": "functional, cell-based", "details": "time 5.0 hrs", "procedure,_shortened": "as §1"}, "[8]": {"assay": "AUC(0 to t) in Sprague-Dawley rat at 1 mg/kg, iv measured upto 24 hrs by LC-MS/MS analysis", "format": "ADME, organism-based", "set-up": "time < 24 hrs, dose 1 mg/kg, route iv", "details": "in vivo", "procedure,_shortened": "as §3"}, "[9]": {"tested_on": "VCaP", "assay": "Growth inhibition in human VCaP cells incubated for 4 days by WST-8 assay", "format": "functional, cell-based", "details": "96 h"}, "[10]": {"target": "Cytochrome P450 2D6 (Homo sapiens, UniProt P10635)", "sequence (P10635 whole entry)": "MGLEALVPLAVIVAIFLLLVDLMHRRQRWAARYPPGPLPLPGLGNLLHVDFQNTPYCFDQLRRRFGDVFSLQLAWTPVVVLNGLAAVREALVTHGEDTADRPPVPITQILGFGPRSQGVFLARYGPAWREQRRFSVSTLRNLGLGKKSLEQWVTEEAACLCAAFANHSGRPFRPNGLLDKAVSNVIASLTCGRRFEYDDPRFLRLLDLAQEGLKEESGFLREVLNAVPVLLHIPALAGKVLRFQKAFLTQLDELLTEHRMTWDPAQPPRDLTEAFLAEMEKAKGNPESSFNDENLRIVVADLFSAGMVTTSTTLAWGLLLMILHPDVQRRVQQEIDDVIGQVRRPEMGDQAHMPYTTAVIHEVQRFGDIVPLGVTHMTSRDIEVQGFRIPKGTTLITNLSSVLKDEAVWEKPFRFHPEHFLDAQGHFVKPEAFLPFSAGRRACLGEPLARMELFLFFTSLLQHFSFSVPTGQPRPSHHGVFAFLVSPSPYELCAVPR", "assay": "Inhibition of CYP2D6 in human liver microsomes preincubated for 5 mins followed by NADPH addition and measured after 10 mins by LC/MS analysis", "format": "ADME, Microsome"}, "[11]": {"assay": "Clearance in Beagle dog at 1 mg/kg, iv measured upto 24 hrs by LC-MS/MS analysis", "format": "ADME, organism-based, Canis lupus familiaris", "details": "in vivo", "procedure,_shortened": "as §3"}, "[12]": {"target": "T1, Androgen receptor (Homo sapiens)", "assay": "Induction of androgen receptor degradation in human VCaP cells at 0.01 uM after 24 hrs by Western blotting analysis relative to control", "format": "cell-based", "procedure,_shortened": "as §2"}, "[13]": {"assay": "Drug concentration in CB17 SCID mouse plasma xenografted with human VCaP cells at 12.5 mg/kg, po measured after 24 hrs by LC-MS/MS analysis", "format": "ADME, organism-based", "procedure,_shortened": "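SCID mice bearing one VCaP tumour each given a single oral 12.5 mg/kg dose in 100% PEG200. Plasma and tumour tissue collected at 6 and 24 h, 3 mice per time point. Values are mean ± SD.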"}, "[14]": {"target": "T2, Cytochrome P450 2C8 (Homo sapiens, UniProt P10632)", "T2 sequence (P10632 whole entry)": "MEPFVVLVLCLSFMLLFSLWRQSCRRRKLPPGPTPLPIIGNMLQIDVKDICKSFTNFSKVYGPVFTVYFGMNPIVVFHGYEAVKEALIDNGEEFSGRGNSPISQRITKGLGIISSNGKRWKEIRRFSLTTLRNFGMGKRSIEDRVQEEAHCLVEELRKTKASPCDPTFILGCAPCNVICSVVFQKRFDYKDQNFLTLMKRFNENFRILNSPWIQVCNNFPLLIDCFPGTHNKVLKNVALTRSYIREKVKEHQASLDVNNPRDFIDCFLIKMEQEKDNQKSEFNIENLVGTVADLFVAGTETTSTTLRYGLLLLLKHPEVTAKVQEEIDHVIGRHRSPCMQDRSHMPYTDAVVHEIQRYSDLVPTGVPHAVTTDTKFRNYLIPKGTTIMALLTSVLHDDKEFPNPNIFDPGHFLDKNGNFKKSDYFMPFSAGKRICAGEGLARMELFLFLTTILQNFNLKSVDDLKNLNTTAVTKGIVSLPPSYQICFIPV", "assay": "Inhibition of CYP2C8 in human liver microsomes preincubated for 5 mins followed by NADPH addition and measured after 20 mins by LC/MS analysis", "format": "ADME, Microsome"}},
  "note": "Activity calls are given as the source filed them. The rule behind the calls is not given here.",
  "data": [
    {"smiles": "C[C@H]1CC2(CCN(c3ccc(C(=O)N4CCN(C5CN(c6ccc7c(c6)C(=O)N(C6CCC(=O)NC6=O)C7=O)C5)CC4)cc3)CC2)CN1c1ccc(C#N)c(Cl)c1", "note": "(some centres undefined)", "values": [
      {"measurement": "Activity", "setting": "[1]", "result": "inactive"},
      {"measurement": "Activity", "setting": "[2]", "result": "inactive"},
      {"measurement": "PPB", "setting": "[3]", "result": 99.2, "unit": "%"},
      {"measurement": "Activity", "setting": "[4]", "result": "> 95", "unit": "%"},
      {"measurement": "AUCt", "setting": "[5]", "result": 8850, "unit": "ng·h/mL"},
      {"measurement": "t1/2", "setting": "[6]", "result": "> 2", "unit": "h"},
      {"measurement": "Activity", "setting": "[7]", "result": "inactive"},
      {"measurement": "AUCt", "setting": "[8]", "result": 1560, "unit": "ng·h/mL"},
      {"measurement": "IC50", "setting": "[9]", "result": 0.01, "unit": "µM"},
      {"measurement": "IC50", "setting": "[10]", "result": "> 10", "unit": "µM"},
      {"measurement": "clearance", "setting": "[11]", "result": 4.6, "unit": "mL/min/kg"},
      {"measurement": "Activity", "setting": "[12]", "result": "> 95", "unit": "%"},
      {"measurement": "concentration at 24 h", "setting": "[13]", "result": 742, "unit": "ng/mL"},
      {"measurement": "IC50", "setting": "[14]", "result": "> 10", "unit": "µM"}
    ]}
  ]
}
